Hits are enriched below; roughly 2.3% of the tested compounds scored in any of these assays.
Scp-1 inhibitor: Scp-1 phosphatase inhibitors, primary screen, biochemical, colorimetric, uHTS; Carboxy-terminal domain RNA polymerase II polypeptide A small phosphatase 1 (Homo …; Recombinant Scp1, phosphopeptide, malachite green phosphate absorbance; inhibition, % at 20 µM; 340,000 compounds, 0.88% hits;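 active means inhibition above about 50% at 20 µM, limit read from the data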;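 further: plate controls were DMSO wells with enzyme for no effect and wells lacking enzyme for full effect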
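Times: enzyme reaction 45 min at room temperature, colour 5 min, stabilisation 30 min. Material: SCP-1 catalytic fragment, aa 76-261. Medium: Acidic Tris acetate buffer with magnesium and detergent. Signal: colorimetric free-phosphate detection, absorbance 630 nm. Read-out basis: % inhibition of SCP-1 phosphate liberation. Reagent: Phosphorylated 17-residue peptide substrate.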
Rpn11 block: Rpn11 (PSMD14) deubiquitinase inhibitors, primary screen, biochemical, fluorescence polarization, uHTS. 26S proteasome non-ATPase regulatory subunit 14 (Homo sapiens), O00487. 360,000 compounds, 0.59% hits. human 26S proteasome, Ub4-pepOG fluorescence polarization; 20S core pre-blocked with epoxomicin. inhibition, % at 20 µM;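 active means inhibition at 20 µM, scaled to each plate's controls, above about 33%, limit read from the data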
SUMO1-SIM PPI: modulators of SUMO1 protein-protein interactions, primary screen, biochemical, uHTS. SUMO1 binding to a labelled peptide, TR-FRET, 1 h. 360,000 compounds, 0.33% hits. inhibition, % at 20 µM. AID 602429, 2012; in the data active means inhibition above about 37%
Target sequence (P63165 whole entry, looked up): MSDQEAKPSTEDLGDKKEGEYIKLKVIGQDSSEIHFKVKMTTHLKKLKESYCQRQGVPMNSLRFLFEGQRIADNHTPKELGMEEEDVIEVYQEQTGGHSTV
LMPTP inh: LMPTP phosphatase inhibitors, primary screen, biochemical, fluorescence intensity, uHTS | recombinant LMPTP-A, OMFP fluorogenic substrate | inhibition, % at 20 µM | 360,000 compounds, 0.22% hits | AID 651560, 2012;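 active means compounds that cut the enzyme signal by at least half of the control window in the single-dose screen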;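 further: plate controls were DMSO wells with enzyme plus substrate for no effect and substrate without enzyme for full effect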
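Test system: LMPTP-A phosphatase enzyme; input: 0.625 nM LMPTP-A final; reagent: OMFP substrate, 400 µM final; compound dosing: 20 µM single dose, 3% DMSO; incubation: 50 min dark incubation at room temperature; measured by: endpoint fluorescence intensity from OMFP dephosphorylation; measure: % inhibition relative to no-enzyme and uninhibited control wells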
DNMT1 inh: human DNMT1 methyltransferase inhibitors, primary screen, biochemical, molecular beacon, fluorescence, HinP1I cleavage, uHTS; inhibition (reported as % activation of signal), % at 10 µM; 360,000 compounds, 0.83% hits; DNA (cytosine-5)-methyltransferase 1 (Homo sapiens), P26358; in the data active means inhibition above about 50%
STEP inh: STEP phosphatase inhibitors, primary screen, biochemical, fluorescence intensity, uHTS. 360,000 compounds, 0.25% hits. inhibition, % at 20 µM. AID 588621, 2011. recombinant STEP, OMFP fluorogenic substrate;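 active means inhibition at 20 µM, scaled per plate between control wells, above about 37%, limit read from the data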;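 further: 0% = DMSO with enzyme and substrate and 100% = substrate only without enzyme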
Target sequence (P54829 whole entry, looked up): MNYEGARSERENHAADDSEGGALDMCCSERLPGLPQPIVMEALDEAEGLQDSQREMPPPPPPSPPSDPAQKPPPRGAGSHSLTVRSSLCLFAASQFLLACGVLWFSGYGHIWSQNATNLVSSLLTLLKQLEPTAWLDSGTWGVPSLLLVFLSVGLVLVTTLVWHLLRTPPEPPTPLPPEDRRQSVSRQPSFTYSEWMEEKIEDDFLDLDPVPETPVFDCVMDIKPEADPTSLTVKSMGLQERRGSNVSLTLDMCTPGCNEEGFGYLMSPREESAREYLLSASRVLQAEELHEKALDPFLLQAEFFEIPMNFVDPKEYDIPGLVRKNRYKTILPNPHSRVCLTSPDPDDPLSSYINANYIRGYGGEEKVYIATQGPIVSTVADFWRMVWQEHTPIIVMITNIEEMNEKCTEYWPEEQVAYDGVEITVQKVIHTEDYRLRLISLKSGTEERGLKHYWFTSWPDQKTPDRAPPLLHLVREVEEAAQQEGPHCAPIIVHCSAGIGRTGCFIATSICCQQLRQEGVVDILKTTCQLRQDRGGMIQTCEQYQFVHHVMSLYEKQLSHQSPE
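medium = Bis-Tris buffer pH 6.0, 2.5 mM DTT, 0.005% Tween 20 | test system = STEP (striatal-enriched tyrosine phosphatase) enzyme, cell-free | measure = normalized % inhibition | compound dosing = 20 µM, 1% DMSO | also added = 25 µM OMFP | schedule = reaction 20 min, ambient temperature | measured by = fluorescence read at 480 nm ex / 540 nm em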
Scp-1 conf: Scp-1 phosphatase inhibitors, retest, confirmation, biochemical, colorimetric, single concentration; shares compounds with Scp-1 inhibitor; recombinant SCP-1 catalytic domain, phosphate release, malachite green absorbance; inhibition, % at 20 µM; 2,500 compounds, 61% hits; AID 540281, 2011;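 further: plate controls were DMSO with enzyme for no effect and buffer wells lacking enzyme for full effect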
MG interference: colorimetric readout interference by compounds, confirmation, artefact control for Scp-1 inhibitor project, biochemical, single concentration | shares compounds with Scp-1 inhibitor | Colorimetric interference counterscreen, malachite green absorbance 630 nm | apparent inhibition (interference), % at 20 µM | 2,500 tested, under 10 active | AID 540313, 2011;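 further: compounds added after enzyme reaction finished so only phosphate colour detection is probed; plate controls were DMSO wells with completed Scp-1 reaction for no effect and substrate wells lacking enzyme for full effect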
Scp-1 Tm shift: Scp-1 binding by thermal shift, confirmation, orthogonal assay for Scp-1 inhibitor project, biophysical, differential scanning fluorimetry; shares compounds with Scp-1 inhibitor; Recombinant SCP1, Sypro Orange thermal shift Tm; thermal shift relative to vanadate control, % at 40 µM; 1,500 compounds, 25% hits; AID 540329, 2011;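 active means substances whose mean melting-temperature shift, as a percentage of the reference inhibitor's shift, reaches about 5.3%, limit read from the data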;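 further: 0% = Tm of DMSO wells and 100% = Tm with sodium orthovanadate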
Active calls of the source: *; / = no result given.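 How the source made its calls, unless noted: active means inhibition of at least 30% at 20 µM; inactive means the rest.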

SMILES	Scp-1 inhibitor	Rpn11 block	SUMO1-SIM PPI	LMPTP inh	DNMT1 inh	STEP inh	Scp-1 conf	MG interference	others
CCCCCOc1ccc(C2C(C(=O)c3ccc(C)o3)=C(O)C(=O)N2c2cc(C)on2)cc1 (stereo unspecified)	-22	0	4	50*	12	4	/	/
O=S1(=O)NC(CC2=CCCCC2)C2CCCCC2O1 (stereo unspecified)	50*	0	1	1	3	1	-11	-16
COc1ccc(Cl)cc1NC(=O)NCCN1CCNC1=O	-11	-1	0	-1	-1	0	-22	-15
CN(Cc1ccccc1)C(=O)CN1CCN(S(=O)(=O)c2ccc(Cl)c(Cl)c2)CC1	-7	-6	-1	1	-5	2	/	/
CC[C@]12c3[nH]c4cc(-c5ccco5)ccc4c3CCN1C(=O)[C@@H](CC(=O)NC/C=C(\C)CCC=C(C)C)C[C@@H]2C(=O)N1CCN(C(=O)C2CC2)CC1	1	22	-2	5	-30	1	/	/
CCCCC1CCc2[nH]nc(C(=O)O)c2C1 (stereo unspecified)	-5	1	-2	1	1	3	/	/
N#CC1(NC(=O)CN2C(=O)c3ccc([N+](=O)[O-])cc3C2=O)CCCCC1	-4	0	-29	-2	-3	-2	/	/
CC(=O)Nc1ccc(S(=O)(=O)N/N=C/c2ccc(C)o2)cc1	67*	-7	-1	14	28	33	20	-10
O=C(Nc1ccc2c(c1)C(=O)NC2=O)c1ccc(Cl)s1	85*	24	-7	5	3	22	-2	-15
COc1ccc(C(=O)Nc2cnc3sc(C)nn3c2=O)cc1	51*	-1	4	-2	1	-1	-17	-19
Cc1nc2c(c3c1[nH]c1ccccc13)C(O)CC(C)(C)C2 (stereo unspecified)	-7	-2	1	1	2	2	/	/
CCc1ccc(S(=O)(=O)/N=C2\C=C(NS(=O)(=O)c3ccccc3)C(=O)c3ccccc32)cc1	-4	4	-3	2	-14	1	/	/
COc1ccc(NC(=O)c2cc3ccccc3cc2OC)cc1	-14	9	-9	1	-16	-1	/	/
CC(C)[C@H](NC(N)=O)C(=O)Nc1ccc(F)c(Cl)c1	4	-9	3	1	1	0	/	/
O=C(CN1C(=O)C2CCCCC2C1=O)Nc1ccccc1N1CCCC1 (stereo unspecified)	62*	-4	-1	1	0	1	-15	-12
COc1ccccc1-c1sc2ccccc2c1-c1ccc2c(c1)OCO2	-9	0	1	3	-8	2	/	/
Cc1cc(C)cc(OCCn2nnc3ccccc32)c1	62*	-3	4	1	-3	-1	-13	-16
CC(=O)Cc1nsc(NC(=O)c2ccc(-c3ccc(Cl)cc3Cl)o2)n1	-9	-1	-8	2	-6	-2	/	/
CCOc1ccc(/C=C2/SC(=S)N(C(C(=O)O)c3ccccc3)C2=O)cc1OCC (stereo unspecified)	-3	34	-13	3	4	3	/	/
CCCn1c2c(c(=N)c3c1CCC3)CCCC2	74*	-12	2	1	10	-6	6	-9
Cc1ccc2nc(SCC(=O)N(CC(C)C)c3c(N)n(Cc4ccccc4)c(=O)[nH]c3=O)[nH]c2c1	88*	-7	0	1	-1	3	-1	-4
CCOC(=O)C1=C(COc2ccccc2)NC(=O)NC1c1ccc(Cl)cc1 (stereo unspecified)	50	3	69*	-1	4	-3	/	/
O=C(CSc1nc2ccccc2c(=O)n1-c1ccccc1)NCC1CCCO1 (stereo unspecified)	92*	4	1	-2	1	-2	-4	-12
O=Cc1ccc(-c2nc3ccccc3s2)o1	-1	1	-20	0	0	0	/	/
O=C(CSc1ccccc1F)NC(=O)NC1CCCC1	/	-2	-2	-3	-3	2	/	/
SMILES	Scp-1 inhibitor	Rpn11 block	SUMO1-SIM PPI	LMPTP inh	DNMT1 inh	STEP inh	Scp-1 conf	MG interference	others
COc1cc(N)c(Cl)cc1C(=O)OCC(=O)N1CCCCCC1	-10	-2	-1	-1	2	1	/	/
CCC(=O)NCc1cc(-c2nn(C)c(=O)c3ccccc23)ccc1C	-3	-17	9	-2	1	-2	/	/
CCCC(=O)Nc1cc(C)cn(Cc2c(F)cccc2Cl)c1=O	-5	-4	-1	0	0	-2	/	/
COC(=O)c1cccc(CN2C(=O)C(C)Sc3cc(Cl)ccc32)c1 (stereo unspecified)	/	-2	-3	3	0	-2	/	/
CCCCCCNC1=NCCS1	-2	-16	0	0	-2	-1	/	/
Cc1[nH]c2ccccc2c1/C=N/NC(=O)CNC(=O)c1ccc2c(c1)OCCO2	66*	-6	4	1	-3	0	-4	-3

Assay outcomes deposited in PubChem by Sanford-Burnham Center for Chemical Genomics.
